ChEMBL document CHEMBL1130118, “A novel radioiodination reagent for protein radiopharmaceuticals with L-lysine as a plasma-stable metabolizable linkage to liberate m-iodohippuric acid after lysosomal proteolysis” (J Med Chem, 1997)
Several values for one entry are separate records, joined by “and”; a condition that tells them apart may be missing. Equal entries are not always repeated.

Legend:
Assay type in all cases: ADME, organism-based
Conditions in all cases: in vivo
[1] = test system: Mus musculus; assay: The biodistribution time for [131 I ]L-HML-NGA radioactivity after concomitant administration of [131 I ]L-HML-NGA and [125 I ]D-HML-NGA in mice. It is expressed as percent injected dose per gram of blood tissue.
Summary of the method: (§1)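 Six-week-old male ddY mice were given one i.v. co-injection of a 131I/125I-labelled NGA pair, each diluted to 90 µg/mL protein in 0.1 M PBS pH 6.0 and mixed 1:1, giving 9 µg of each radioiodinated NGA per mouse. Groups of five were killed at 5, 15, 30 min, 1 h and 3 h. Organs were weighed and counted in a well counter. Values are % ID per organ, blood as % ID/g, mean (SD).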

[2] = test system: Mus musculus; assay: The biodistribution time for [131 I ]L-HML-NGA radioactivity after concomitant administration of [131 I ]L-HML-NGA and [125 I ]D-HML-NGA in mice. It is expressed as percent injected dose per neck.; summary of the method: as §1
[3] = test system: Mus musculus; assay: The biodistribution time for [131 I ]L-HML-NGA radioactivity after concomitant administration of [131 I ]L-HML-NGA and [125 I ]L-HML-IT-NGA in mice. It is expressed as percent injected dose per stomach.; summary of the method: as §1
[4] = test system: Mus musculus; assay: The biodistribution time for [131 I ]L-HML-NGA radioactivity after concomitant administration of [131 I ]L-HML-NGA and [125 I ]MIH-NGA in mice. It is expressed as percent injected dose per gram of blood tissue.; summary of the method: as §1
[5] = test system: Mus musculus; assay: The biodistribution time for [131 I ]L-HML-NGA radioactivity after concomitant administration of [131 I ]L-HML-NGA and [125 I ]MPH-NGA in mice. It is expressed as percent injected dose per neck.; summary of the method: as §1
[6] = test system: Mus musculus; assay: The biodistribution time for [131 I ]L-HML-NGA radioactivity after concomitant administration of [131 I ]L-HML-NGA and [125 I ]MIH-NGA in mice. It is expressed as percent injected dose per neck.; summary of the method: as §1
[7] = species: Homo sapiens; assay: The percent protein-bound radioactivity in NGAfractions following incubation of radioiodinated [131 I ]L-HML-NGA in human serum after 3 hours
Summary of the method: (§2)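 Conjugates were diluted to 0.5 mg/mL in 0.1 M PBS pH 6.0, and 20 µL was added to 230 µL of freshly prepared human serum. Samples were incubated at 37 °C and taken at 1, 3, 6 or 24 h. Protein-bound fraction (Rf 0) was separated from small metabolites (Rf 0.6-0.9) by paper chromatography in methanol-water 4:1. Protein-bound radioactivity was divided by the initial radiochemical purity. Values are mean (SD).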

[8] = species: Homo sapiens; assay: The percent protein-bound radioactivity in NGAfractions following incubation of radioiodinated [131 I ]L-HML-NGA in human serum after 6 hours; summary of the method: as §2
[9] = test system: Mus musculus; assay: The biodistribution time for [131 I ]L-HML-NGA radioactivity after concomitant administration of [131 I ]L-HML-NGA and [125 I ]MIH-NGA in mice. It is expressed as percent injected dose per stomach.; summary of the method: as §1
[10] = test system: Mus musculus; assay: The biodistribution time for [131 I ]L-HML-NGA radioactivity after concomitant administration of [131 I ]L-HML-NGA and [125 I ]MPH-NGA in mice. It is expressed as percent injected dose per gram of blood tissue.; summary of the method: as §1
[11] = test system: Mus musculus; assay: The biodistribution time for [131 I ]L-HML-NGA radioactivity after concomitant administration of [131 I ]L-HML-NGA and [125 I ]MPH-NGA in mice. It is expressed as percent injected dose per intestine.; summary of the method: as §1
[12] = test system: Mus musculus; assay: Biodistribution time for compound radioactivity after concomitant administration of compound and [125 I ]MIH-NGA in mice. It is expressed as % injected dose per liver. Values are mean(SD) of 5 animals for each experiment after 5 minutes; summary of the method: as §1
[13] = Cumulative radioactivity exerted by [131 I ]L-HML-NGA in the urine at 24 hour postinjection of [131 I ]L-HML-NGA and [125 I ]MPH-NGA.
Summary of the method: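 Mice received one i.v. co-injection of the dual-isotope NGA mixture, 9 µg of each radioiodinated protein, and were housed in metabolic cages for 24 h. Cumulative urine and feces were collected and counted. Values are % injected dose, mean (SD) of five animals, with a Student's paired t-test between the two co-administered conjugates.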

## N[C@@H](CS)C(=O)SC1CC(=O)N(CCCC[C@H](NC(=O)CNC(=O)c2cccc([131I])c2)C(=O)O)C1=O (stereo partly drawn)
[1]
  Radioactivity: 1.9% and 3.14% and 1.63% and 0.82% and 0.5%
[2]
  Radioactivity: 0.13% and 0.28% and 0.17% and 0.12% and 0.05%
[3]
  Radioactivity: 0.17% and 0.46% and 0.3% and 0.35%
[4]
  Radioactivity: 1.22% and 2.93% and 1.48% and 0.58% and 0.43%
[5]
  Radioactivity: 0.05% and 0.23% and 0.09% and 0.03%
[6]
  Radioactivity: 0.07% and 0.25% and 0.12% and 0.05% and 0.03%
[7]
  Radioactivity: 99.07%
[8]
  Radioactivity: 98.39%
[9]
  Radioactivity: 0.39% and 0.47% and 0.46% and 0.45% and 0.51%
[10]
  Radioactivity: 1.22% and 3.14% and 1.28% and 0.54% and 0.31%
[11]
  Radioactivity: 0.66% and 4.66% and 4.59% and 5.75% and 5.43%
[12]
  Radioactivity: 94.15%
[13]
  Radioactivity: 84.45%
